According to article PMC11319934 (PNAS Nexus, 2024):
Peptide text beside a SMILES is read from it. * marks the point of attachment. X1 = CN(C)c1ccc2c(-c3ccc(C(=O)*)cc3C(=O)[O-])c3ccc(=[N+](C)C)cc-3oc2c1

Key:
[1] = test system: A. thaliana seedlings (Col-0); experiment: Root growth of A. thaliana seedlings with MeJA; assay type: in vivo, Arabidopsis thaliana; conditions: 7-day-old Col-0 seedlings, MeJA 50 µM on 1/2 MS, n = 15
Outline: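 Surface-sterilized Col-0 seeds stratified 2–3 days at 4°C. Grown on half-strength MS plates (2% sucrose, 0.4% gellan gum) with MeJA (50 µM) ± test compound (10 µM), under 16 h light (75 µmol m-2 s-1)/8 h dark at 22°C. Whole-seedling root length measured (n = 15). Repeated three times; one-way ANOVA/Tukey's HSD, P < 0.01.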

[2] = test system: M. polymorpha gemmalings (Tak-1); experiment: Growth; assay type: in vivo, Marchantia polymorpha; conditions: Tak-1 gemmalings on 1/2 B5 medium, OPDA 50 µM, n = 24
Outline: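 Tak-1 gemmalings grown 2 weeks on half-strength Gamborg's B5 with 1% agar, containing OPDA (50 µM) ± test compound (10 µM). Continuous light 50–60 µmol m-2 s-1, 22°C. Plant area measured in mm2 (n = 24). Experiment repeated three times; one-way ANOVA/Tukey's HSD, P < 0.01.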

[3] = target: T1, His-MYC3-FLAG (His6-SUMO-MYC3(44–238)-FLAG) (Arabidopsis thaliana, UniProt Q9FIP9); experiment: Fluorescence anisotropy; assay type: binding
T1 sequence (Q9FIP9 44-238): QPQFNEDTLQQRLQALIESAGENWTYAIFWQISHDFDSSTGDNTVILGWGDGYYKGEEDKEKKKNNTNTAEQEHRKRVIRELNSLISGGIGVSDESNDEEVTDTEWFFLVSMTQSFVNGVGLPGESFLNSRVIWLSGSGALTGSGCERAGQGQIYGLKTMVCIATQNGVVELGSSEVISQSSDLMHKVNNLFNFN

[4] = target: T2, His-EIL1-FLAG (Arabidopsis thaliana, UniProt Q9SLH0); experiment: Fluorescence anisotropy; assay type: binding
T2 sequence (Q9SLH0 201-501): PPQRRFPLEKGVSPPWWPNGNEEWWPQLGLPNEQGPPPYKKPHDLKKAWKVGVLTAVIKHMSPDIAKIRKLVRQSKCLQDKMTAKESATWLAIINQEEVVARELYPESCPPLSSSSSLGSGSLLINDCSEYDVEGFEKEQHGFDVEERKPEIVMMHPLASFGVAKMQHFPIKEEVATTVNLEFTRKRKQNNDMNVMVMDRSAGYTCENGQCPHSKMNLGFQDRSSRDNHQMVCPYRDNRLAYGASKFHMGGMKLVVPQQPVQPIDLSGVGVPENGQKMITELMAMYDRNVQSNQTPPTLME
Outline: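 FA titration at 25°C in 20 mM Tris-HCl pH 8.0, 200 mM NaCl, 10% glycerol, 10% cOmplete EDTA-free, with 2-mercaptoethanol (EIN3/EIL1 family). Protein added dropwise to 100 nM TMR-labelled peptide; His-EIN3-FLAG titrated 0–2 µM. Anisotropy read at ex/em 543/573.5 nm. Each point is the average of three independent measurements. Apparent Kd obtained by nonlinear curve fitting.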

## CC/C=C\CC1C(=O)CCC1CC(=O)OC (stereo not shown) [MeJA, methyl jasmonate, reference compound]
[1]
  root growth of seedlings: severe root growth inhibition

## CC/C=C\C[C@@H]1C(=O)C=C[C@@H]1CCCCCCCC(=O)O [OPDA, reference compound]
[2]
  plant growth (plant area): inhibited plant growth

## CC[C@H](C)[C@H](NC(=O)[C@H](C)NC(=O)CNC(=O)[C@H](CCC(N)=O)NC(=O)[C@@H](NC(=O)[C@H](CC(=O)O)NC(=O)[C@H](CCCNC(=N)N)NC(=O)[C@H](Cc1ccccc1)NC(=O)[C@H](CO)NC(=O)[C@H](CCCNC(=N)N)NC(=O)[C@H](CCCNC(=N)N)NC(=O)[C@H](CCCNC(=N)N)NC(=O)[C@H](CC(=O)O)NC(=O)[C@H](CC(C)C)NC(=O)[C@H](Cc1ccccc1)NC(=O)[C@H](CCCCN)NC(=O)[C@H](CCC(N)=O)NC(=O)[C@H](Cc1ccccc1)NC(=O)c1ccc(-c2c3ccc(=[N+](C)C)cc-3oc3cc(N(C)C)ccc23)c(C(=O)[O-])c1)[C@@H](C)CC)C(=O)N[C@@H](CO)C(=O)N[C@@H](CCCCN)C(=O)N[C@H](C(=O)N[C@@H](CC(=O)O)C(=O)N1CCC[C@H]1C(=O)N[C@@H](CCC(=O)O)C(=O)N[C@H](C(=O)N[C@H](C(=O)N[C@@H](CCCCN)C(=O)N[C@@H](CO)C(=O)N[C@@H](CC(C)C)C(=O)N[C@@H](CC(C)C)C(=O)N[C@@H](C)C(=O)N[C@@H](CO)C(=O)N[C@H](C(=O)O)[C@@H](C)O)[C@@H](C)CC)[C@@H](C)CC)[C@@H](C)CC [compound 1] (X1-FQKFLDRRRSFRDIQGAISKIDPEIIKSLLAST-OH)
[3]
  Kd: 210 nM
[4]
  Kd: 440 nM
